Bioassay records deposited in PubChem by several laboratories.
SKKanGAS inh = S. pyogenes SKKanGAS growth inhibitors in kanamycin, primary screen, streptokinase expression inhibitor project, SKKanGAS strain, BacTiter-Glo luminescence; 6 h; inhibition, % at 7.5 µM; 300,000 compounds, 1.3% hits; AID 1662, 2009;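 active = mean replicate score, as percent of positive control median, at least 50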;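 also: strain carries kanamycin resistance gene driven by streptokinase promoter and grows in 40 µg/ml kanamycin; loss of luminescence reflects streptokinase promoter inhibition or plain growth inhibition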
Beta cell apopt = inhibitors of cytokine-induced beta cell apoptosis, primary screen, luminescence. protection from apoptosis, % (no concentration beside the values). 300,000 compounds, 0.8% hits. AID 435005, 2010. INS-1E cytokine-induced death, ATP luminescence, 48 h; percent of positive-control rescue, neutral wells zero;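 active = Every replicate reaches about 75%, or at least half do and their mean reaches it too, limit read from the data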;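 also: higher means more ATP so stronger rescue from cytokine killing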
L major viab = Leishmania major promastigote growth inhibition, primary screen; 200,000 compounds, 9% hits; inhibition, % at 10 µM; Leishmania major promastigotes, resazurin fluorescence viability; in the data active = inhibition above about 50%;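 also: promastigotes grown with compound for 44 hours at 28 °C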
Mdm2-MdmX inh = inhibitors of human Mdm2-MdmX association, primary screen, cell-based, luminescence, split luciferase, SaOS-2, uHTS; SaOS-2 split-luciferase Mdm2/MdmX complementation; 330,000 compounds, 3% hits; Protein Mdm4 (Homo sapiens) + E3 ubiquitin-protein ligase Mdm2 (Homo sapiens), …; inhibition, % at 8 µM;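 active = inhibition of at least 50% at 8 µM in the primary screen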
Target sequence (O15151 whole entry, looked up): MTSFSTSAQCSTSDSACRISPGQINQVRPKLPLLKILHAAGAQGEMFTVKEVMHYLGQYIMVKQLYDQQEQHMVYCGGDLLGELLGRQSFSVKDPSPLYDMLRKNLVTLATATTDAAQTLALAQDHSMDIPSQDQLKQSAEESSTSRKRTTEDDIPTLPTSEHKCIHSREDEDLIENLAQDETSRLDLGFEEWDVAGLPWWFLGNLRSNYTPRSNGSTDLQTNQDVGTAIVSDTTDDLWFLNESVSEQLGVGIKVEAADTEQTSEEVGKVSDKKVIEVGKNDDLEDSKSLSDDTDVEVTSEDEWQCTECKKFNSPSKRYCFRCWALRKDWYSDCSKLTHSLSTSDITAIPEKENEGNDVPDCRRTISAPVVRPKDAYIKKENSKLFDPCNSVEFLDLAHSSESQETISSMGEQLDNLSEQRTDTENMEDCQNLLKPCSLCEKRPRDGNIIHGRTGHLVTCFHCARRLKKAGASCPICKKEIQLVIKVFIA
Target sequence (Q00987 whole entry, looked up): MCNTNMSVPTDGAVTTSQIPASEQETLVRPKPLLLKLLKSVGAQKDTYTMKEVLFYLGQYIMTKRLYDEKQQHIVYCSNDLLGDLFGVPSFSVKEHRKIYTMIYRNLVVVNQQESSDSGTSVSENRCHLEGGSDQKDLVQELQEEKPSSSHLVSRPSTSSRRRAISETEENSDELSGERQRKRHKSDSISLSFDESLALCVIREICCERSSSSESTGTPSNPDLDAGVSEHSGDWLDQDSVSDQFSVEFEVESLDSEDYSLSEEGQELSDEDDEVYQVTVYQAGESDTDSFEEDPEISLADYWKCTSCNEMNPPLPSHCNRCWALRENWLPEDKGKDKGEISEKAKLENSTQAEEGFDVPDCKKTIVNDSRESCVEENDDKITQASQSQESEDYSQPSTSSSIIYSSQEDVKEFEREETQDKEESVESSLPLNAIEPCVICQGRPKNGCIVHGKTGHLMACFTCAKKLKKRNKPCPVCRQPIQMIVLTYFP
CSC inhib = cancer stem cell viability inhibitors, primary screen, luminescence; cancer stem cell-like cells viability; inhibition, % at 7.5 µM; 300,000 compounds, 1.1% hits; in the data active = inhibition above about 75%; tested in HMLE shEcad cells
T cruzi inh = inhibitors of intracellular T. cruzi growth, primary screen, luminescence, NIH3T3 host cells; inhibition, % (test concentration not listed); 300,000 compounds, 1.4% hits; T. cruzi beta-gal in NIH3T3, 90 h;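 active = mean inhibition across valid replicates above about 55%, limit read from the data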;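 also: signal also drops with host cell toxicity which is not excluded here; higher percent means less beta-gal luminescence so fewer parasites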
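Assay system: NIH/3T3 fibroblasts plus reporter T. cruzi. Amount: NIH/3T3 cells, 5,000 per well. Buffer or medium: DMEM, 2% fetal bovine serum. Doses: compound pinned at 50 nL/well, DMSO. Schedule: ≥90 h infection period, 3 h prior cell attachment. Signal: luminescent β-galactosidase signal after 60 min lysis. Read-out: parasite load inhibition, %.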
Hits are given with their value; i = inactive; ? = inconclusive; nt = no result shown. Rows were chosen to be rich in hits. Some 9.4% of all compounds tested hit in one or more screens of this group.

SMILES | SKKanGAS inh | Beta cell apopt | L major viab | Mdm2-MdmX inh | CSC inhib | T cruzi inh
CCOC(=O)C(=NC(C)C)NNc1cc(Cl)ccc1Cl | i | i | i | i | i | i
CC1CCCCN1C(=O)COC(=O)C1CCN(S(=O)(=O)c2ccc3c(c2)OCCO3)CC1 (stereo not given) | i | i | nt | i | i | i
CCCCNC(=O)Cn1cnc2ccc(S(=O)(=O)N3CCC(C)CC3)cc2c1=O | i | i | i | i | i | i
COc1ccc2nc(NC(=O)c3ccc([N+](=O)[O-])o3)sc2c1 | i | nt | nt | i | 75 | i
Cc1cc(Cl)ccc1OCC(O)CN1C(C)CCCC1C (stereo not given) | i | i | 91.0 | i | i | i
O=C(N/N=C/c1ccccc1O)C(=O)Nc1ccccn1 | i | i | i | i | i | i
Cc1ccccc1NC(=S)c1nc2ccccc2[nH]1 | i | i | 90 | nt | i | i
CCOC(=O)c1c(NC(=O)COC(=O)c2ccc(C)s2)sc2c1CC(C)(C)NC2(C)C | 63.4 | i | nt | i | i | i
C/C(=N\Nc1cccc(Cl)c1)c1ccncc1 | i | i | i | i | i | 59
Cc1ccccc1NC(=O)C(=O)c1cn(C)c2ccccc12 | i | i | i | i | i | i
O=c1c2c(nc(NCCO)n1CC1CCCCC1)-c1ccccc1CC21CCCC1 | 87 | i | 91 | i | i | i
O=C(NCc1ccccc1)c1ccc2nc(N3CCOCC3)sc2c1 | i | i | nt | i | i | i
COc1ccc(CCN2CC(C(=O)OCC(=O)Nc3c(C)nn(-c4ccccc4)c3C)CC2=O)cc1OC (stereo not given) | i | i | nt | i | i | i
Cc1ccc(N(C(=O)CNC(=O)c2ccco2)C(C(=O)NC2CCCCC2)c2cccnc2)cc1C (stereo not given) | i | i | nt | i | i | i
CCc1ccc(N2C(=O)Nc3ccccc3C2(O)C(=O)N2CCN(c3ccccn3)CC2)cc1 (stereo not given) | i | i | 68.6 | i | i | i
CC(=O)Nc1ccc2nc(NC(=O)c3ccc([N+](=O)[O-])s3)sc2c1 | i | i | nt | i | i | 56.1
COc1cccc(-n2nnc3c(=O)n(CC(=O)N4CCCc5ccccc54)cnc32)c1 | i | i | 71 | i | i | i
O=C(NCc1cn(-c2ccccc2)nc1-c1ccccc1)c1cccc([N+](=O)[O-])c1 | i | i | i | i | i | ?
O=C(Cn1nnc(-c2ccc(CN3CCOCC3)cc2)n1)N(c1ccccc1)c1ccccc1 | i | i | 70.2 | i | i | i
COc1cc(Cl)c(C)cc1NC(=O)COC(=O)CCc1nc2ccccc2c(=O)[nH]1 | i | i | nt | i | i | i
O=C(COC(=O)CC1CCCC1)Nc1ccc(Br)cc1F | nt | i | nt | i | i | nt
CCc1nnc(NC(=O)c2ccc(S(=O)(=O)N(CC(C)C)CC(C)C)cc2)o1 | nt | i | 96 | i | nt | nt
CCNc1nc(NC(C)(C)C)nc(N2CCCC2)n1 | i | i | 80.2 | i | nt | i
COc1ccc(-c2c[n+]3c(n2-c2ccccc2)CCCCC3)cc1 | i | 115.3 | 99.3 | i | i | ?
COc1ccc2c(c1)C(=NO)c1cc(OC)ccc1-2 | i | i | i | i | i | i
SMILES | SKKanGAS inh | Beta cell apopt | L major viab | Mdm2-MdmX inh | CSC inhib | T cruzi inh
Nc1nonc1C(=O)N/N=C/c1cc(Br)ccc1O | i | i | 99 | i | i | i
CCCc1nc2ccc(N)cc2c(=O)n1Cc1ccccc1Cl | i | i | nt | i | i | i
CSc1ccc(CN2CCCN(C)CC2)cc1 | i | i | nt | i | i | i
CN(c1ccccc1)S(=O)(=O)c1cccc(NC(=O)CSc2nnc(N)s2)c1 | i | i | 78 | i | i | i
COc1ccc(/C=C/C(=O)c2ccccc2O)cc1 | i | i | i | i | i | i
O=C(CSc1nc2ccccc2c(=O)n1-c1ccc(Cl)cc1)N/N=C/C=C/c1ccccc1[N+](=O)[O-] | i | i | i | i | nt | i
CC1CCCCC12NC(=O)N(CC(=O)Nc1nccs1)C2=O (stereo not given) | nt | nt | nt | i | nt | nt
O=C(c1cc2ccccc2o1)N(C1CC1)C1(C(=O)Nc2ccccc2)CCCC1 | i | i | i | i | i | i
COc1ccc(NS(=O)(=O)c2ccc(Cl)s2)cn1 | i | i | nt | i | i | i
O=[N+]([O-])c1cc(/C=N\Nc2nc(-c3ccccc3)cs2)ccc1O | ? | i | i | i | i | i
Cc1ccc(C)c(-c2nn(-c3cc(N4CCN(CCO)CC4)ccc3[N+](=O)[O-])c(=O)c3ccccc23)c1 | i | i | i | i | nt | 61
CCc1ccc(S(=O)(=O)/N=C2/C=C(Sc3ncn[nH]3)C(=O)c3ccccc32)cc1 | nt | 127 | 100 | nt | 104 | nt
O=C(NCCN1CCN(Cc2ccccc2Cl)CC1)Nc1ccccc1 | i | i | 82 | i | i | i
COc1ccc(NC(=O)c2ccc3ccccc3n2)cc1S(=O)(=O)Nc1ccccc1Cl | i | i | 97.5 | i | i | i
O=C(O)/C=C/C(=O)NC1CCCCCCCCCCC1 | i | i | nt | i | i | i
COC(=O)c1cccc(Nc2cc(C)nc(-c3ccccc3O)n2)c1 | i | i | 67.0 | i | ? | 57.9
Cc1cc(C)c(OCC(=O)OC(C)C(=O)N2CCc3ccccc32)c(C)c1 (stereo not given) | i | i | nt | i | i | i
Cc1ccc(C(=O)NC(=S)NNC(=O)c2cccc([N+](=O)[O-])c2)cc1 | 74.0 | i | nt | i | i | i
O=C(NC1CCCCC1)N(Cc1cc2cc3c(cc2[nH]c1=O)OCCO3)C1CCCCC1 | i | i | 69 | i | nt | i
c1ccc(OCCOCCN2CCc3ccccc3C2)cc1 | i | i | 98.0 | i | i | ?
O=C1c2ccccc2C(=O)N1CCCCN(C(=O)c1cc([N+](=O)[O-])ccc1Cl)c1ccc(Cl)cc1 | i | i | 57.9 | i | i | i
C[C@H]1COc2c(N3CCN(C)CC3)c(F)cc3c(=O)c(C(=O)O)cn1c23 | 107.4 | i | nt | i | i | i
Clc1ccccc1CN1CCN(CCCc2ccccc2)CC1 | i | nt | 93 | nt | nt | ?
O=C(Cc1ccc(Cl)cc1)N/N=C/c1c(Cl)cccc1Cl | i | i | 72 | i | i | i
CC1CN(S(=O)(=O)c2cccc(C(=O)NCCC3=CCCCC3)c2)CC(C)O1 (stereo not given) | i | i | nt | i | nt | i
COc1ccc(Cl)cc1C(=O)N1CCN(Cc2ccc3c(c2)OCO3)CC1 | i | i | nt | i | i | i
CCCCN(CC)Cc1ccc(CNC(=O)Nc2ccccc2)o1 | i | i | i | i | i | i
CC1C(=O)C(C)C(c2ccc(Br)cc2)NC1c1ccc(Br)cc1 (stereo not given) | i | i | nt | i | i | 67.5
COc1cc([N+](=O)[O-])ccc1N1C(=O)C2C3C=CC(C4CC34)C2C1=O (stereo not given) | i | i | i | i | i | i
